The values below come from ChEMBL document CHEMBL2046293, “Design, synthesis, and biological evaluation of conformationally constrained analogues of naphthol AS-E as inhibitors of CREB-mediated gene transcription” (J Med Chem, 2012).

The nature of assay [1]: Inhibition of CREB kinase-inducible domain/CREB binding protein KID-interacting domain interaction after 20 to 24 hrs by luciferase reporter gene assay.
A short description of assay [2]: Inhibition of CREB expressed in HEK293T cells assessed as inhibition of forskolin-stimulated CRE transcription incubated for 30 mins prior to forskolin-stimulation measured after 4.5 hrs by luciferase reporter gene assay. The format is cell-based. The following applies: HEK-293T. An outline of the steps: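 HEK293T cells transfected with pCRE-RLuc (Lipofectamine 2000), replated after 3 h at 1-2 × 10^4 cells/well and attached overnight. Compounds at various concentrations added 30 min before forskolin (10 μM final), then 4.5 h at 37 °C. Lysate Renilla luciferase read with benzyl-coelenterazine (pH 7.4, 10 μg/mL), normalized to Bradford-dye protein (RLU/μg). IC50 from non-linear regression.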

Bounds are passed on as bounds.

For `O=c1[nH]c2cc3ccccc3cc2c(=O)n1-c1ccc(Cl)cc1`, the IC50 in assay [1] and in assay [2] was more than 50 µM throughout.

As to `Cn1nc(Nc2ccc(Cl)cc2)c2cc3ccccc3cc21`, the results for the IC50 in assay [1] and in assay [2] were 5.19 µM and more than 50 µM, respectively.

As for `Clc1ccc(Nc2n[nH]c3cc4ccccc4cc23)cc1`, the IC50 was 8.74 µM in assay [1] and 4.75 µM in assay [2].

As to `O=c1oc2cc3ccccc3cc2c(=O)n1-c1ccc(Cl)cc1`, the figures for the IC50 in assay [1] and in assay [2] were more than 50 µM and 30.8 µM, respectively.

As for `O=C(Nc1ccc(Cl)cc1)c1cc2ccccc2cc1O`, the IC50 was 2.9 µM in assay [1] and 2.29 µM in assay [2].

`Clc1ccc(Nc2noc3cc4ccccc4cc23)cc1`: the figures for the IC50 in assay [1] and in assay [2] were more than 50 µM and 24.4 µM, respectively.

For the compound `Clc1ccc(Nc2ncnc3cc4ccccc4cc23)cc1`, the IC50 in assay [1] came to 9.46 µM; in assay [2], 19 µM.
